Measurements reported in ChEMBL document CHEMBL1255448, “The 6-aminoquinolone WC5 inhibits human cytomegalovirus replication at an early stage by interfering with the transactivating activity of viral immediate-early 2 protein” (Antimicrob Agents Chemother, 2010).
Activity calls are given as the source filed them. The calls are words filed in the database; no cut-off is given here.

Key:
[1] = system: Human betaherpesvirus 5; experiment: Antiviral activity against human cytomegalovirus AD169 in human HFF assessed as reduction of viral attachment to fibroblast after 2 hrs at 37 degC; format: functional, organism-based
[2] = system: Human betaherpesvirus 5; experiment: Antiviral activity against human cytomegalovirus AD169 infected in human HFF assessed as inhibition of plaque formation by plaque reduction assay; format: functional, organism-based; settings: Human betaherpesvirus 5, AD169
Procedure, shortened: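 Plaque reduction against AD169 in HFF. EC50 is the concentration giving 50% inhibition of plaque formation, reported as mean ± SD of at least three independent experiments run in duplicate.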

[3] = Selectivity index, ratio of CC50 for human HFF to EC50 for human cytomegalovirus AD169
Procedure, shortened: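 Selectivity index is CC50 from the HFF MTT assay divided by EC50 from the AD169 plaque reduction assay in HFF.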

[4] = Inhibition of human cytomegalovirus DNA polymerase catalytic subunit UL54 assessed as incorporation of [3H]dTTP; set-up: species or system Human betaherpesvirus 5
Procedure, shortened: (§1)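 Filter-based assay with purified baculovirus-expressed UL54 catalytic subunit, alone or with UL44 accessory subunit. Incorporation of [3H]dTTP into poly(dA)-oligo(dT)12-18 template-primer was measured across serial compound dilutions, with FOS as control. Means ± standard deviations from four independent experiments.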

[5] = Inhibition of human cytomegalovirus DNA polymerase catalytic subunit UL54/UL44 assessed as incorporation of [3H]dTTP; set-up: species or system Human betaherpesvirus 5; procedure, shortened: as §1
[6] = system: Human betaherpesvirus 5; experiment: Antiviral activity against human cytomegalovirus AD169 infected in human HFF assessed as virus yield reduction; format: functional, organism-based; settings: Human betaherpesvirus 5, AD169
[7] = system: Human betaherpesvirus 5; experiment: Antiviral activity against 1 MOI human cytomegalovirus AD169 infected in human HFF assessed as virus yield reduction by yield reduction assay; format: functional, organism-based; settings: Human betaherpesvirus 5, AD169
[8] = system: Human betaherpesvirus 5; experiment: Antiviral activity against 0.1 MOI human cytomegalovirus AD169 infected in human HFF assessed as inhibition of immediate early phase UL122 mRNA expression after 16 hrs by RT-PCR analysis; format: functional, organism-based
Procedure, shortened: (§2)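 HFF seeded at 6×10^5 per well, infected with AD169 at MOI 0.1 PFU/cell, then given 50 µM drug or 0.2% DMSO. ActD 5 µg/ml, CHX 75 µg/ml and FOS 750 µM served as IE, E and L transcription controls. Total RNA was taken at 16 and 48 h p.i.; 1 µg was reverse-transcribed with random hexamers and MuLV RT. PCR used UL122/UL123 (IE), UL54/UL84 (E) and UL55/UL75 (L) primers with a β-actin control, and products were read on ethidium bromide agarose gels.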

[9] = system: Human betaherpesvirus 5; experiment: Antiviral activity against 0.1 MOI human cytomegalovirus AD169 infected in human HFF assessed as inhibition of immediate early phase UL123 mRNA expression after 16 hrs by RT-PCR analysis; format: functional, organism-based; procedure, shortened: as §2
[10] = system: Human betaherpesvirus 5; experiment: Antiviral activity against 0.1 MOI human cytomegalovirus AD169 infected in human HFF assessed as inhibition of immediate early phase P72 protein expression after 24 hrs by Western blot analysis; format: functional, organism-based
Procedure, shortened: (§3)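 HFF infected with HCMV AD169 at MOI 0.1 PFU/cell, treated with 50 µM compound or 0.2% DMSO. ActD 5 µg/ml, CHX 75 µg/ml and FOS 750 µM served as controls. Harvests at 24, 48 and 72 h p.i. were lysed in NP-40 buffer, then SDS-PAGE and PVDF blotting. Probes were anti-IE1/IE2 (p72/p86) MAb or anti-UL55, then HRP secondary and ECL. β-actin reprobe was the internal control.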

[11] = system: Human betaherpesvirus 5; experiment: Antiviral activity against 0.1 MOI human cytomegalovirus AD169 infected in human HFF assessed as inhibition of immediate early phase P86 protein expression after 24 hrs by Western blot analysis; format: functional, organism-based; procedure, shortened: as §3
[12] = system: Human betaherpesvirus 5; experiment: Antiviral activity against 0.1 MOI human cytomegalovirus AD169 infected in human HFF assessed as inhibition of late phase UL55 protein expression after 72 hrs of infection by Western blot analysis; format: functional, organism-based; procedure, shortened: as §3
[13] = system: Human betaherpesvirus 5; experiment: Antiviral activity against 0.1 MOI human cytomegalovirus AD169 infected in human U373-MG cells expressing UL54-EGFP reporter assessed as inhibition of EGFP expression after 48 hrs of infection by confocal fluorescence microscopy; format: functional, organism-based; settings: U-373MG ATCC
Procedure, shortened: (§4)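 Stable U373-MG reporter cells were seeded on coverslips at 3×10^5 per well and infected with AD169 at MOI 0.1 or 0.5. They were then treated with 50 µM drug, 5 µM fomivirsen (also given 1 h before and during infection) or 0.2% DMSO. At 48 h p.i. cells were fixed in 4% paraformaldehyde for 15 min, and EGFP-positive cells were counted by confocal microscopy at 20×.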

[14] = system: Human betaherpesvirus 5; experiment: Antiviral activity against 0.1 MOI human cytomegalovirus AD169 infected in human U373-MG cells expressing UL112/113-EGFP reporter assessed as inhibition of EGFP expression after 48 hrs of infection by confocal fluorescence microscopy; format: functional, organism-based; settings: U-373MG ATCC; procedure, shortened: as §4
[15] = system: Human betaherpesvirus 5; experiment: Antiviral activity against 0.5 MOI human cytomegalovirus AD169 infected in human U373-MG cells expressing UL54-EGFP reporter assessed as inhibition of EGFP expression after 48 hrs of infection by confocal fluorescence microscopy; format: functional, organism-based; settings: U-373MG ATCC; procedure, shortened: as §4
[16] = system: Human betaherpesvirus 5; experiment: Antiviral activity against 0.5 MOI human cytomegalovirus AD169 infected in human U373-MG cells expressing UL112/113-EGFP reporter assessed as inhibition of EGFP expression after 48 hrs of infection by confocal fluorescence microscopy; format: functional, organism-based; settings: U-373MG ATCC; procedure, shortened: as §4
[17] = system: Human betaherpesvirus 5; experiment: Antiviral activity against 0.1 MOI human cytomegalovirus AD169 infected in human HFF assessed as virus yield reduction by yield reduction assay; format: functional, organism-based; settings: Human betaherpesvirus 5, AD169
[18] = system: Human betaherpesvirus 5; experiment: Antiviral activity against 0.01 MOI human cytomegalovirus AD169 infected in human HFF assessed as virus yield reduction by yield reduction assay; format: functional, organism-based; settings: Human betaherpesvirus 5, AD169
[19] = system: Human betaherpesvirus 5; experiment: Antiviral activity against human cytomegalovirus AD169 in human HFF assessed as reduction of viral attachment to fibroblast at 4 degC; format: functional, organism-based
Procedure, shortened: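 Prechilled HFF monolayers received 100 PFU AD169 together with graded compound or heparin control for 2 or 4 h at 4°C. Cells were washed with cold PBS, overlaid with compound-free 0.6% methylcellulose medium and kept 10 days at 37°C. Plaques were stained with crystal violet and counted. Three experiments were run in duplicate; mean ± SD.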

[20] = system: Human betaherpesvirus 5; experiment: Antiviral activity against human cytomegalovirus AD169 in human HFF assessed as reduction of viral entry into fibroblast after 2 hrs at 37 degC; settings: Human betaherpesvirus 5, AD169, 2 h
[21] = system: Human betaherpesvirus 5; experiment: Antiviral activity against 1 MOI human cytomegalovirus AD169 infected in human HFF assessed as inhibition of viral replication up to 30 hrs post infection
[22] = system: Human betaherpesvirus 5; experiment: Antiviral activity against 0.1 MOI human cytomegalovirus AD169 infected in human HFF assessed as inhibition of early phase UL54 mRNA expression after 16 hrs by RT-PCR analysis
[23] = system: Human betaherpesvirus 5; experiment: Antiviral activity against 0.1 MOI human cytomegalovirus AD169 infected in human HFF assessed as inhibition of early phase UL84 mRNA expression after 16 hrs by RT-PCR analysis
[24] = system: Human betaherpesvirus 5; experiment: Antiviral activity against 0.1 MOI human cytomegalovirus AD169 infected in human cells expressing UL54-EGFP reporter assessed as inhibition of IE2 transactivating activity after 48 hrs of infection by confocal fluorescence microscopy
[25] = system: Human betaherpesvirus 5; experiment: Antiviral activity against 0.1 MOI human cytomegalovirus AD169 infected in human cells expressing UL112/113-EGFP reporter assessed as inhibition of IE2 transactivating activity after 48 hrs of infection by confocal fluorescence microscopy

Cc1cn([C@H]2C[C@H](OP(O)(=S)OC[C@H]3O[C@@H](n4ccc(N)nc4=O)C[C@@H]3OP(O)(=S)OC[C@H]3O[C@@H](n4cnc5c(=O)[nH]c(N)nc54)C[C@@H]3OP(O)(=S)OC[C@H]3O[C@@H](n4cc(C)c(=O)[nH]c4=O)C[C@@H]3OP(O)(=S)OC[C@H]3O[C@@H](n4ccc(N)nc4=O)C[C@@H]3OP(O)(=S)OC[C@H]3O[C@@H](N4C(=O)C5N=CNC5N=C4N)C[C@@H]3OP(O)(=S)OC[C@H]3O[C@@H](n4cc(C)c(=O)[nH]c4=O)C[C@@H]3OP(O)(=S)OC[C@H]3O[C@@H](n4cc(C)c(=O)[nH]c4=O)C[C@@H]3OP(O)(=S)OC[C@H]3O[C@@H](n4cc(C)c(=O)[nH]c4=O)C[C@@H]3OP(O)(=S)OC[C@H]3O[C@@H](n4cc(C)c(=O)[nH]c4=O)C[C@@H]3OP(O)(=S)OC[C@H]3O[C@@H](N4C=NC5C(=O)NC(N)=NC54)C[C@@H]3OP(O)(=S)OC[C@H]3O[C@@H](n4cc(C)c(=O)[nH]c4=O)C[C@@H]3OP(O)(=S)OC[C@H]3O[C@@H](n4ccc(N)nc4=O)C[C@@H]3OP(O)(=S)OC[C@H]3O[C@@H](N4C=NC5C(=O)NC(N)=NC54)C[C@@H]3OP(O)(=S)OC[C@H]3O[C@@H](n4cc(C)c(=O)[nH]c4=O)C[C@@H]3OP(O)(=S)OC[C@H]3O[C@@H](n4cc(C)c(=O)[nH]c4=O)C[C@@H]3OP(O)(=S)OC[C@H]3O[C@@H](n4cc(C)c(=O)[nH]c4=O)C[C@@H]3OP(O)(=S)OC[C@H]3O[C@@H](n4cc(C)c(=O)[nH]c4=O)C[C@@H]3OP(O)(=S)OC[C@H]3O[C@@H](n4cnc5c(=O)[nH]c(N)nc54)C[C@@H]3OP(O)(=S)OC[C@H]3O[C@@H](n4cc(C)c(=O)[nH]c4=O)C[C@@H]3OP(O)(=S)OC[C@H]3O[C@@H](n4ccc(N)nc4=O)C[C@@H]3OP(O)(=S)OC[C@H]3O[C@@H](N4C=NC5C(=O)NC(N)=NC54)C[C@@H]3OP(O)(=S)OC[C@H]3O[C@@H](n4cc(C)c(=O)[nH]c4=O)C[C@@H]3OP(O)(=S)OC[C@H]3O[C@@H](n4cc(C)c(=O)[nH]c4=O)C[C@@H]3O)[C@@H](CO)O2)c(=O)[nH]c1=O (stereo not given in full)
Activity [1]: Active

Nc1cc2c(=O)c(C(=O)O)cn(C3CC3)c2cc1N1CCN(c2ccccn2)CC1
EC50 [2]: 0.9 µM
Selectivity Index [3]: 479
IC50 [4]: > 100 µM
IC50 [5]: > 100 µM
EC50 [6]: 8.6 µM
EC90 [7]: 51.9 µM
inhibition [8]: inactive
inhibition [9]: inactive
inhibition [10]: inactive
inhibition [11]: inactive
inhibition [12]: Active
inhibition [13]: Active
inhibition [14]: Active
inhibition [15]: Active
inhibition [16]: Active
EC90 [17]: 34.7 µM
EC90 [18]: 8.5 µM
Activity [19]: inactive
EC50 [20]: > 25 µM
Activity [21]: Active
inhibition [22]: Active
inhibition [23]: Active
inhibition [24]: Active
inhibition [25]: Active
